Laboratory results taken from ChEMBL document CHEMBL3526048, “In vitro metabolism of rivoglitazone, a novel peroxisome proliferator-activated receptor γ agonist, in rat, monkey, and human liver microsomes and freshly isolated hepatocytes” (Drug Metab Dispos, 2011).

Key:
Liver microsome [1] = assay: Drug metabolism in human liver microsomes assessed as formation of 2-mercapto-3-(4-((6-methoxy-1-methyl-1H-benzo[d]imidazol-2-yl)methoxy)phenyl)propanamide at 20 uM after 2 hrs by radio-HPLC/LC-MS/MS analysis in presence of NADPH-generating system and NADPH-generating system/SAM; type: ADME
Liver microsome [2] = assay: Drug metabolism in Sprague-Dawley rat liver microsomes assessed as formation of 2-mercapto-3-(4-((6-methoxy-1-methyl-1H-benzo[d]imidazol-2-yl)methoxy)phenyl)propanoic acid at 20 uM after 2 to 4 hrs by radio-HPLC/LC-MS/MS analysis in presence of UDPGA, UDPGA/SAM and NADPH-generating system; type: ADME
[3] = Drug metabolism in human hepatocytes assessed as formation of 3-(4-((6-methoxy-1-methyl-1H-benzo[d]imidazol-2-yl)methoxy)phenyl)-2-(methylsulfonyl)propanamide at 30 uM after 3 hrs by radio-HPLC/LC-MS/MS analysis in presence of NADPH-generating system/SAM; type: ADME, cell-based, Hepatocyte
Liver microsome [4] = assay: Drug metabolism in Sprague-Dawley rat liver microsomes assessed as formation of 3-(4-((6-methoxy-1-methyl-1H-benzo[d]imidazol-2-yl)methoxy)phenyl)-2-(methylthio)propanamide at 20 uM after 2 hrs by radio-HPLC/LC-MS/MS analysis in presence of NADPH-generating system/SAM; type: ADME
[5] = Drug metabolism in cynomolgus monkey liver microsomes assessed as formation of 2-hydroxy-3-(4-((6-methoxy-1-methyl-1H-benzo[d]imidazol-2-yl)methoxy)phenyl)propanamide at 20 uM after 2 hrs by radio-HPLC/LC-MS/MS analysis in presence of NADPH-generating system and NADPH-generating system/SAM; type: ADME, Macaca fascicularis
[6] = Drug metabolism in rat hepatocytes assessed as formation of 5-(4-((6-hydroxy-1-methyl-1H-benzo[d]imidazol-2-yl)methoxy)benzyl)thiazolidine-2,4-dione at 30 uM after 3 hrs by radio-HPLC/LC-MS/MS analysis in presence of NADPH-generating system and NADPH-generating system/SAM; type: ADME, cell-based, Hepatocyte
Cytochrome P450 2D6 = Cytochrome P450 2D6 (Homo sapiens, UniProt P10635); assay: Activity of human CYP2D6 expressed in microsomes isolated from baculovirus infected insect cell assessed as enzyme-mediated 5-(4-((6-methoxy-1H-benzo[d]imidazol-2-yl)methoxy)benzyl)thiazolidine-2,4-dione formation at 20 uM after 2 hrs by radio-HPLC/LC-MS/MS analysis in presence of NADPH-generating system and NADPH-generating system/SAM; type: ADME
Cytochrome P450 2C9 = Cytochrome P450 2C9 (Homo sapiens, UniProt P11712); assay: Activity of human CYP2C9 expressed in microsomes isolated from baculovirus infected insect cell assessed as enzyme-mediated 5-hydroxy-5-(4-((6-methoxy-1-methyl-1H-benzo[d]imidazol-2-yl)methoxy)benzyl)thiazolidine-2,4-dione formation at 20 uM after 2 hrs by radio-HPLC/LC-MS/MS analysis in presence of NADPH-generating system and NADPH-generating system/SAM; type: ADME
Cytochrome P450 2C19 [7] = target: T1, Cytochrome P450 2C19 (Homo sapiens, UniProt P33261); assay: Activity of human CYP2C19 expressed in microsomes isolated from baculovirus infected insect cell assessed as enzyme-mediated 3-(4-((6-methoxy-1-methyl-1H-benzo[d]imidazol-2-yl)methoxy)phenyl)-2-(methylthio)propanoic acid formation at 20 uM after 2 hrs by radio-HPLC/LC-MS/MS analysis in presence of NADPH-generating system/SAM and UDPGA/SAM; type: ADME
Cytochrome P450 3A5 [8] = target: T2, Cytochrome P450 3A5 (Homo sapiens, UniProt P20815); assay: Activity of human CYP3A5 expressed in microsomes isolated from baculovirus infected insect cell assessed as enzyme-mediated 3-(4-((6-methoxy-1-methyl-1H-benzo[d]imidazol-2-yl)methoxy)phenyl)-2-(methylsulfonyl)propanamide formation at 20 uM after 2 hrs by radio-HPLC/LC-MS/MS analysis in presence of NADPH-generating system/SAM; type: ADME
Outline: (§1)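 cDNA-expressed human CYP3A5 in baculovirus-insect-cell microsomes (1 mg/ml protein) was incubated with [¹⁴C]rivoglitazone (20 μM) in 50 mM potassium phosphate (pH 7.4) or 100 mM Tris-HCl (pH 7.5). NADPH-generating system: 2 mM NADP⁺, 20 mM glucose 6-phosphate, 2 units/ml G6PDH, 10 mM MgCl₂. Incubation ran 2 h at 37°C with shaking; insect-cell control supersomes served as control. Acetonitrile stop, supernatant concentrated, then radio-HPLC, LC-MS and LC-MS/MS.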

Liver microsome [9] = assay: Drug metabolism in human liver microsomes assessed as formation of (2S,3S,4S,5R,6R)-3,4,5-trihydroxy-6-(5-(4-((6-methoxy-1-methyl-1H-benzo[d]imidazol-2-yl)methoxy)benzyl)-2,4-dioxothiazolidin-3-yl)tetrahydro-2H-pyran-2-carboxylic acid at 20 uM after 4 hrs by radio-HPLC/LC-MS/MS analysis in presence of UDPGA and UDPGA/SAM; type: ADME
[10] = Drug metabolism in cynomolgus monkey liver microsomes assessed as formation of 5-(4-((6-methoxy-1H-benzo[d]imidazol-2-yl)methoxy)benzyl)thiazolidine-2,4-dione at 20 uM after 2 hrs by radio-HPLC/LC-MS/MS analysis in presence of NADPH-generating system and NADPH-generating system/SAM; type: ADME, Macaca fascicularis
Cytochrome P450 3A5 [11] = target: T2, Cytochrome P450 3A5; assay: Activity of human CYP3A5 expressed in microsomes isolated from baculovirus infected insect cell assessed as enzyme-mediated 2-mercapto-3-(4-((6-methoxy-1-methyl-1H-benzo[d]imidazol-2-yl)methoxy)phenyl)propanoic acid formation at 20 uM after 2 hrs by radio-HPLC/LC-MS/MS analysis in presence of NADPH-generating system; type: ADME; outline: as §1
[12] = target: T3, UDP-glucuronosyltransferase 1A4 (Homo sapiens, UniProt P22310); assay: Activity of human UGT1A4 expressed in microsomes isolated from baculovirus infected insect cell assessed as enzyme-mediated (2S,3S,4S,5R,6R)-3,4,5-trihydroxy-6-(5-(4-((6-methoxy-1-methyl-1H-benzo[d]imidazol-2-yl)methoxy)benzyl)-2,4-dioxothiazolidin-3-yl)tetrahydro-2H-pyran-2-carboxylic acid formation at 20 uM after 4 hrs by radio-HPLC/LC-MS/MS analysis in presence of UDPGA; type: ADME
T3 sequence (P22310 whole entry): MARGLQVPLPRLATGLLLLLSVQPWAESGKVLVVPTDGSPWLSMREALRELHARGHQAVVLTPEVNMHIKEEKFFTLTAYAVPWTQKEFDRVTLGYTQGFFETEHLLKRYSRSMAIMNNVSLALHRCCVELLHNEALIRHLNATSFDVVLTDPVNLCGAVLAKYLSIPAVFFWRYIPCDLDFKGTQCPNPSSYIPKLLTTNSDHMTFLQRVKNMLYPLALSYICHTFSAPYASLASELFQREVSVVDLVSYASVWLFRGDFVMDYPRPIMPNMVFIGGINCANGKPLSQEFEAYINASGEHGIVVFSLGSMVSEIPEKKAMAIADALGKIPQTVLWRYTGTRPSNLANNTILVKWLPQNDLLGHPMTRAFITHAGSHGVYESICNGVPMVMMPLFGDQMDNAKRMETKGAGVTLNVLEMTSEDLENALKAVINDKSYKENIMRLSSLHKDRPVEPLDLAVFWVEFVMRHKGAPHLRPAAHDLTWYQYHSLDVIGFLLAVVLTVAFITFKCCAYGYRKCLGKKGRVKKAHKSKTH

Cytochrome P450 2C19 [13] = target: T1, Cytochrome P450 2C19; assay: Activity of human CYP2C19 expressed in microsomes isolated from baculovirus infected insect cell assessed as enzyme-mediated 3-(4-((6-methoxy-1-methyl-1H-benzo[d]imidazol-2-yl)methoxy)phenyl)-2-(methylthio)propanamide formation at 20 uM after 2 hrs by radio-HPLC/LC-MS/MS analysis in presence of NADPH-generating system/SAM; type: ADME
[14] = Drug metabolism in monkey hepatocytes assessed as formation of 2-amino-3-((1-carboxy-2-(4-((6-methoxy-1-methyl-1H-benzo[d]imidazol-2-yl)methoxy)phenyl)ethyl)disulfanyl)propanoic acid at 30 uM after 3 hrs by radio-HPLC/LC-MS/MS analysis; details: cynomolgus monkey
[15] = Drug metabolism in monkey hepatocytes assessed as formation of 3-(4-((6-methoxy-1-methyl-1H-benzo[d]imidazol-2-yl)methoxy)phenyl)-2-(methylsulfinyl)propanamide at 30 uM after 3 hrs by radio-HPLC/LC-MS/MS analysis in presence of NADPH-generating system/SAM; details: cynomolgus monkey

T1 sequence (P33261 whole entry): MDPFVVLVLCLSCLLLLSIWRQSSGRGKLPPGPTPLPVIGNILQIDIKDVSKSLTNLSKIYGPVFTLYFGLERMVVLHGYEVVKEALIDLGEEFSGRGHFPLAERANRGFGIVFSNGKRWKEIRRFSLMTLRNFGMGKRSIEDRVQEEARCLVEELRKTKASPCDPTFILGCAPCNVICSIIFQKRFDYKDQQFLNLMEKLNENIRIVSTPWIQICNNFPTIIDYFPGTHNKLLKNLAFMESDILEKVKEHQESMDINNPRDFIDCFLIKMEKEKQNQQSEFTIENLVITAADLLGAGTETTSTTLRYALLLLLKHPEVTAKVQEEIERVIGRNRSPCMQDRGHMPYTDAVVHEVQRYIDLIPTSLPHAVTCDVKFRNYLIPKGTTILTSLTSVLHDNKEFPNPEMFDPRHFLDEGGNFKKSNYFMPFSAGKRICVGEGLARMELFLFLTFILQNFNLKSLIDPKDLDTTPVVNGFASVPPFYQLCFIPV
T2 sequence (P20815 whole entry): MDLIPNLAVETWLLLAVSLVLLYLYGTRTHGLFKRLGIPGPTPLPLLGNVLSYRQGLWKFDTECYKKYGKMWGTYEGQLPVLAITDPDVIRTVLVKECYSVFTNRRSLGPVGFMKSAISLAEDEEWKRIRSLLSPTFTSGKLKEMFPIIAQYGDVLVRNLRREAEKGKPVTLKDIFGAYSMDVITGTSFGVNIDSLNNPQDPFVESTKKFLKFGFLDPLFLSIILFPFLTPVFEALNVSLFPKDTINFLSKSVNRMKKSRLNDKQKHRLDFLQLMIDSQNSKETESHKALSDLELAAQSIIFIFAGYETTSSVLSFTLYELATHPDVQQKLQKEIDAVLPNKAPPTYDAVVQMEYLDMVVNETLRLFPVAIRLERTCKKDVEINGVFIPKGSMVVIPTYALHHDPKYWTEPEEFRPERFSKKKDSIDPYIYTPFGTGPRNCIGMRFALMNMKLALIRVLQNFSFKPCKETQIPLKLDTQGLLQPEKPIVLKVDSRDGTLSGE
Sequence of Cytochrome P450 2D6 (P10635 whole entry): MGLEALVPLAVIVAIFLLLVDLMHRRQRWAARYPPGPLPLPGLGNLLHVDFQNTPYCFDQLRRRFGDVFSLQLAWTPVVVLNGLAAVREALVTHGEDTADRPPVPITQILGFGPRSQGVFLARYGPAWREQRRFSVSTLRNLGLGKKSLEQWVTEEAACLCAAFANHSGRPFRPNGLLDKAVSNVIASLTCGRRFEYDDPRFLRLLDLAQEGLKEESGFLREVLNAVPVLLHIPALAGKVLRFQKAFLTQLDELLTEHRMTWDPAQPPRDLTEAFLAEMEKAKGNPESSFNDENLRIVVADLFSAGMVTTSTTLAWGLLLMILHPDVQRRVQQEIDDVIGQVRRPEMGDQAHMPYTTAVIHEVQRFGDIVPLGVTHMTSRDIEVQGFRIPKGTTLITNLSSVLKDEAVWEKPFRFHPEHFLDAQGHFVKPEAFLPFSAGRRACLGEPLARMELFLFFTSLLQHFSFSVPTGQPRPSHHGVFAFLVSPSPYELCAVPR
Sequence of Cytochrome P450 2C9 (P11712 whole entry): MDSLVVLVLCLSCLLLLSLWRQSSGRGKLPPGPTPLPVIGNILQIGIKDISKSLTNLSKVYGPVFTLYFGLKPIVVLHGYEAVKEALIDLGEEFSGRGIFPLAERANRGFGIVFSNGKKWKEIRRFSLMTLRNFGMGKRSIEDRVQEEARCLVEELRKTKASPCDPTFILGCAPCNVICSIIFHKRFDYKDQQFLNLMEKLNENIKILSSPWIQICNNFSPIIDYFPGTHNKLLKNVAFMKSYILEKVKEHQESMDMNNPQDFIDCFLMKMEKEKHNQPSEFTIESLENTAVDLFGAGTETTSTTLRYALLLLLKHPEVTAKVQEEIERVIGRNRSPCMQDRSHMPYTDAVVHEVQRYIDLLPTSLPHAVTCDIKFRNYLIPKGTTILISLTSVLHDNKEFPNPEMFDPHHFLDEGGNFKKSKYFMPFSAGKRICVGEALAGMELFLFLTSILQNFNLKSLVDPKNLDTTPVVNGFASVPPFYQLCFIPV

Drug metabolism (Liver microsome [1]): metabolite_detected
Drug metabolism (Liver microsome [2]): metabolite_detected
Drug metabolism [3]: metabolite_detected
Drug metabolism (Liver microsome [4]): metabolite_detected
Drug metabolism [5]: metabolite_detected
Drug metabolism [6]: metabolite_detected
Drug metabolism (Cytochrome P450 2D6): metabolite_detected
Drug metabolism (Cytochrome P450 2C9): metabolite_detected
Drug metabolism (Cytochrome P450 2C19 [7]): metabolite_not_detected
Drug metabolism (Cytochrome P450 3A5 [8]): metabolite_not_detected
Drug metabolism (Liver microsome [9]): metabolite_detected
Drug metabolism [10]: metabolite_detected
Drug metabolism (Cytochrome P450 3A5 [11]): metabolite_detected
Drug metabolism [12]: metabolite_not_detected
Drug metabolism (Cytochrome P450 2C19 [13]): metabolite_not_detected
Drug metabolism [14]: metabolite_not_detected
Drug metabolism [15]: metabolite_not_detected
SMILES: COc1ccc2nc(COc3ccc(C[14CH]4SC(=O)NC4=O)cc3)n(C)c2c1.Cl (racemic)
